# Data taken from ChEMBL document CHEMBL3091291, “Synthesis and pharmacological characterization of benzenesulfonamides as dual species inhibitors of human and murine mPGES-1” (Bioorg Med Chem, 2013).
# The source made the active and inactive calls. The rule behind the calls is not given here.
# Experiments:
# [1] = Cytotoxicity against IL-1beta/TNFalpha-stimulated human HeLa cells assessed as cell viability at 100 uM after 24 hrs by WST-1 assay; format: cell-based; settings: IL-1beta/TNFalpha-stimulated HeLa cells, read-out: Activity
# Outline: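 HeLa cells seeded at 3 × 10³ per well in medium with 10% FCS, grown 24 h at 37 °C, then stimulated with IL-1b (1 ng/mL) + TNFa (5 ng/mL) and treated at the same time with compound (1, 10, 100 µM) or DMSO for 24 h. WST-1 reagent then added for 90–150 min; absorbance read at 450 nm against 620 nm reference.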
# [2] = target: T1, Prostaglandin E synthase (Homo sapiens) (UniProt O14684); assay: Inhibition of mPGES-1 in human HeLa cells using PGH2 as substrate assessed as inhibition of IL-1beta/TNFalpha-stimulated PGE2 production at 10 uM after 24 hrs by LC-MS/MS analysis; format: cell-based
# T1 sequence (whole entry): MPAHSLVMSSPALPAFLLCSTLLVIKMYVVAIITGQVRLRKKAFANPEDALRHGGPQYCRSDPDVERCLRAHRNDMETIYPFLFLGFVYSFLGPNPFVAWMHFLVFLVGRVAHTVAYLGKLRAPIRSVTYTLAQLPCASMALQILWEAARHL
# Outline: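 HeLa cells (2 × 10⁴ per well) grown 24 h at 37 °C, then given fresh medium with 1 ng/mL IL-1b + 5 ng/mL TNFa (or PBS for unstimulated control) plus compound (1, 10 or 100 µM) or DMSO for 24 h at 37 °C. Supernatant mixed with H₃PO₄, EDTA and deuterated internal standards; PGE₂ measured by SPE and LC–MS/MS.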
# [3] = target: T2, Polyunsaturated fatty acid 5-lipoxygenase (Homo sapiens) (UniProt P09917); assay: Inhibition of calcium ionophore (A23187)-stimulated human 5-LO assessed as reduction of 5(S)-HETE production by measuring remaining activity at 100 uM preincubated for 15 mins followed by calcium ionophore (A23187) addition measured after 15 mins by LC-MS/MS analysis
# T2 sequence (whole entry): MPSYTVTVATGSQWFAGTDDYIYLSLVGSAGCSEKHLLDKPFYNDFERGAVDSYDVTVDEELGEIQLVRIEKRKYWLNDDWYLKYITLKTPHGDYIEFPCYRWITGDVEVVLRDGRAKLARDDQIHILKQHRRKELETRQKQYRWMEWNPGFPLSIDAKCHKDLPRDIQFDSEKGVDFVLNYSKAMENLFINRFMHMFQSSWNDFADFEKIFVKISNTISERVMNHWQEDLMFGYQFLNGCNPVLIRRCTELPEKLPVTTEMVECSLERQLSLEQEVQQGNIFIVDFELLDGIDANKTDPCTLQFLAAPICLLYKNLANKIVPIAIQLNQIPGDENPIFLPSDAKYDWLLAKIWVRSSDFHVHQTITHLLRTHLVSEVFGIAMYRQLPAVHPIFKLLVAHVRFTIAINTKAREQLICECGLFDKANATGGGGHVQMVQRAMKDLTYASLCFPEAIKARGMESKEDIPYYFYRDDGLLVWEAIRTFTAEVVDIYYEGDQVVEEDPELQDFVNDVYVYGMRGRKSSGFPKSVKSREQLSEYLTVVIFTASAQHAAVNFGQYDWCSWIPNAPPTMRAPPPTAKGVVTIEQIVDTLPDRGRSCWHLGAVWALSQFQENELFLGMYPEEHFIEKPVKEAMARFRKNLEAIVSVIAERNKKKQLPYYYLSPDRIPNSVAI
# Outline: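 Heparinized human whole blood (500 µL) preincubated with compound 15 min at 37 °C, then stimulated with 20 µM calcium ionophore A23187 in autologous plasma for 15 min at 37 °C. Plasma spiked with deuterated LTB₄ and HETE internal standards, extracted into ethyl acetate, analysed by LC–MS/MS. Inhibition scored when a level fell by 33% or more versus control.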
SMILES,"viability at 24 h, 100 µM [1]",inhibition [2],Activity [3]
COc1ccc(CN(CC2CCCCC2)S(=O)(=O)c2ccc(C(=O)O)cc2)cc1,50%,Active,65.6%
COc1ccc(CN(Cc2ccccc2)S(=O)(=O)c2ccc(C(=O)O)cc2)cc1,50%,inactive,120%
O=C(O)c1ccc(S(=O)(=O)N(Cc2ccccc2)Cc2ccc(Oc3ccccc3)cc2)cc1,50%,Active,98.7%
O=C(O)c1ccc(S(=O)(=O)N(Cc2ccccc2)Cc2ccc(Nc3ccccc3)cc2)cc1,50%,Active,56.2%
O=C(O)c1ccc(S(=O)(=O)N(Cc2ccccc2)c2ccc(Oc3ccccc3)cc2)cc1,50%,Active,125%
